Test [1] addresses T1, Carbonic anhydrase 9 (Homo sapiens, UniProt Q16790). The test can be described thus: Inhibition of recombinant human CA9 pre-incubated for 15 mins measured by phenol red dye based stopped flow CO2 hydration assay.
In a further test the target is Carbonic anhydrase 1 (Homo sapiens, UniProt P00915). The test can be described thus: Inhibition of recombinant human CA1 pre-incubated for 6 hrs measured by phenol red dye based stopped flow CO2 hydration assay. In outline:
(§1)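 Stopped-flow CO2 hydration at 0.2 mM phenol red (557 nm) in 20 mM Hepes pH 7.5 with 20 mM Na2SO4, initial rates followed for 10–100 s. CO2 1.7–17 mM; ≥6 traces of the first 5–10% of reaction per inhibitor; uncatalysed rate subtracted. Inhibitor diluted in assay buffer down to 0.01 nM, preincubated with enzyme 6 h at room temperature. Values are means of 3 assays.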

Test [2] deals with T1, Carbonic anhydrase 9. The test can be described thus: Inhibition of recombinant human CA9 pre-incubated for 6 hrs measured by phenol red dye based stopped flow CO2 hydration assay. The method in brief: as §1
The target in another test is Carbonic anhydrase 2 (Homo sapiens, UniProt P00918). Description: Inhibition of recombinant human CA2 pre-incubated for 6 hrs measured by phenol red dye based stopped flow CO2 hydration assay. The method in brief:
as §1

For the next test, the target named is Carbonic anhydrase 12 (Homo sapiens, UniProt O43570). Description: Inhibition of recombinant human CA12 pre-incubated for 6 hrs measured by phenol red dye based stopped flow CO2 hydration assay. In outline:
as §1

In test [3] the test system is T47D. The test can be described thus: Induction of cell cycle arrest in human T47D cells assessed as accumulation of cells in G2/M phase at […] uM measured after 24 hrs by DNA flow cytometry assay (reference value: 16.59%). It is filed as functional.
The subject of test [4] is T47D. Description: Induction of cell cycle arrest in human T47D cells assessed as accumulation of cells in sub-G1 phase at […] uM measured after 24 hrs by DNA flow cytometry assay (reference value: 2.41%). It is filed as functional. (A flow cytometer gives signals particle by particle.)
The subject of test [5] is T47D. The test can be described thus: Induction of apoptosis in human T47D cells assessed as viable cells at […] uM measured after 24 hrs by Annexin V-FITC stain based flow cytometry method relative to control. It is filed as functional, cell-based. As to conditions: dose 7.56 µM.
Test [6] concerns T47D. The test can be described thus: Induction of apoptosis in human T47D cells assessed as early apoptotic cells at […] uM measured after 24 hrs by Annexin V-FITC stain based flow cytometry method (reference value: 0.39%). The test is classed as functional.
Test [7] has as its system T47D. Description: Induction of apoptosis in human T47D cells assessed as late apoptotic cells at […] uM measured after 24 hrs by Annexin V-FITC stain based flow cytometry method (reference value: 0.17%). The test is classed as functional.
Test [8] deals with T47D. The test can be described thus: Induction of apoptosis in human T47D cells assessed as necrotic cells at […] uM measured after 24 hrs by Annexin V-FITC stain based flow cytometry method (reference value: 1.91%). It is filed as functional.
The next test has as its system HeLa. The test can be described thus: Antiproliferative activity against human HeLa cells assessed as cell viability measured after 72 hrs by SRB assay. The test is classed as functional, cell-based. In outline: (§2)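 SRB colorimetric assay on ATCC-sourced cell lines kept in RPMI or DMEM with 10% heat-inactivated FBS, penicillin 100 units/mL and streptomycin at 37 °C in humidified 5% CO2. Preliminary screen: each compound tested in triplicate at two fixed concentrations (10 and 100). Read-out is percent cell viability.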
In general terms: In SRB staining, fixed cells bind dye roughly in proportion to their protein.

The test system of another test is COLO 205. The test can be described thus: Antiproliferative activity against human COLO 205 cells assessed as cell viability measured after 72 hrs by SRB assay. The test is classed as functional, cell-based. In outline: as §2
The test system of a further test is A549. Description: Antiproliferative activity against human A549 cells assessed as cell viability measured after 72 hrs by SRB assay. The test is classed as functional, cell-based. The method in brief:
as §2

The next test relates to HL-60. The test can be described thus: Antiproliferative activity against human HL-60 cells assessed as cell viability measured after 72 hrs by SRB assay. It is filed as functional, cell-based. The method in brief: as §2
The next test deals with SK-OV-3. Description: Antiproliferative activity against human SK-OV-3 cells assessed as cell viability measured after 72 hrs by SRB assay. It is filed as functional, cell-based. The method in brief:
as §2

Test [9] has as its system MDA-MB-231. The test can be described thus: Antiproliferative activity against human MDA-MB-231 cells assessed as cell viability measured after 72 hrs by SRB assay. The test is classed as functional, cell-based. The method in brief:
as §2

The subject of the next test is MCF7. Description: Antiproliferative activity against human MCF7 cells assessed as cell viability measured after 72 hrs by SRB assay. It is filed as functional, cell-based. In outline:
as §2

The test system of test [10] is T47D. Description: Antiproliferative activity against human T47D cells assessed as cell viability measured after 72 hrs by SRB assay. It is filed as functional, cell-based. The method in brief: as §2
In test [11] the test system is MDA-MB-231. The test can be described thus: cells. The note with it: Homo sapiens, MDA-MB-231, 72 h.
The test system of test [12] is T47D. The test can be described thus: cells. The note with it: Homo sapiens, 72 h.
In test [13] the test system is T47D. The test can be described thus: Induction of apoptosis in human T47D cells assessed as viable cells at […] uM measured after 24 hrs by Annexin V-FITC stain based flow cytometry method. It is filed as functional, cell-based. The note with it: dose 2.45 µM.

In general, Ki refers to the equilibrium dissociation constant of an inhibitor or competing ligand from its target. As usually defined, the IC50 is the concentration needed to halve the response being measured. Low readings indicate higher potency, high ones lower potency.

Molecules are shown by their SMILES. The source made the active and inactive calls. The rule behind the calls is not given here.

Sequence of Carbonic anhydrase 12 (O43570 whole entry): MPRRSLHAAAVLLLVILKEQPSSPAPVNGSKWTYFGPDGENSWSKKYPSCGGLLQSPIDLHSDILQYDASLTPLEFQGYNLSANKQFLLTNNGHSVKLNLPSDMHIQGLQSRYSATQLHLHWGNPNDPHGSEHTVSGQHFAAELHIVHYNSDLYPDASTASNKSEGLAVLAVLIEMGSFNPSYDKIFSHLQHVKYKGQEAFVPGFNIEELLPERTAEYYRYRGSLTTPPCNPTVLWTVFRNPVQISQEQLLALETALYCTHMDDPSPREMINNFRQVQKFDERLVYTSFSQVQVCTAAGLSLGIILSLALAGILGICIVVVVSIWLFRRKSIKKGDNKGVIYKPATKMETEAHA
Sequence of Carbonic anhydrase 1 (P00915 whole entry): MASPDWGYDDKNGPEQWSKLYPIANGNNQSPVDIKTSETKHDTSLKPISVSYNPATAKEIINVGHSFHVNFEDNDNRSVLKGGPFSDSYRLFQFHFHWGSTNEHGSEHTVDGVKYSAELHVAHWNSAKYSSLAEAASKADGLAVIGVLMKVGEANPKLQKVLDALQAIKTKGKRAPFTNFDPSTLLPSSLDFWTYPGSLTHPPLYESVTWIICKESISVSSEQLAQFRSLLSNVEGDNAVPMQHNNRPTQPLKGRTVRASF

`NS(=O)(=O)c1cccc(NC(=O)Cn2cc(F)c(=O)[nH]c2=O)c1`: the Ki at Carbonic anhydrase 9 [1] amounted to 44.7 nM.
Regarding `O=C(Cn1cc(F)c(=O)[nH]c1=O)Oc1ccc2ccc(=O)oc2c1`, the Ki was above 10000 nM on Carbonic anhydrase 1, 36.8 nM on Carbonic anhydrase 9 [2], above 10000 nM on Carbonic anhydrase 2 and 14.4 nM at Carbonic anhydrase 12.
Take `NS(=O)(=O)c1ccc(O)c(NC(=O)Cn2cc(F)c(=O)[nH]c2=O)c1`: the Ki on Carbonic anhydrase 9 [1] stood at 453 nM. For the same compound, the Activity in the test on T47D [3] (7.56 µM) amounted to 26.83%; in the test with T47D [4] (7.56 µM), 12.72%; in the test with T47D [6] (7.56 µM), 3.59%; in the test on T47D [7] (7.56 µM), 9.62%; with T47D [8] (7.56 µM), 1.36%. Also, in the test with T47D [5], the result was Active. Also, the “growth inhibition (GI)” value in the test with HeLa, in the test with COLO 205, in the test with A549, with HL-60, in the test with SK-OV-3 and in the test on MCF7 was “inactive” in each case. For the same compound, the “growth inhibition (GI)” value in the test on MDA-MB-231 [9] and in the test on T47D [10] was “Active” in each case. The IC50 came out at 25500 nM with MDA-MB-231 [11] and 7560 nM in the test with T47D [12].
In the case of `NS(=O)(=O)c1ccc(CCN(Cc2ccc(F)cc2)C(=O)Cn2cc(F)c(=O)[nH]c2=O)cc1`, the Ki at Carbonic anhydrase 9 [1] is 11.8 nM.
With `CN(C)c1ccc(CN(CCc2ccc(S(N)(=O)=O)cc2)C(=O)Cn2cc(F)c(=O)[nH]c2=O)cc1`, the Ki at Carbonic anhydrase 9 [1] came to 26.8 nM.
The same measure, in the same setting: for `NS(=O)(=O)c1ccc(CCNC(=O)Cn2cc(F)c(=O)[nH]c2=O)cc1` the value was 24.8 nM.
In the case of `NS(=O)(=O)c1ccc(CNC(=O)Cn2cc(F)c(=O)[nH]c2=O)cc1`, at Carbonic anhydrase 9 [1], the Ki amounted to 29.2 nM.
The same measure, in the same setting: the figure for `NS(=O)(=O)c1ccc(CCN(Cc2ccccc2)C(=O)Cn2cc(F)c(=O)[nH]c2=O)cc1` is 3.5 nM.
In the case of `Cc1cc(=O)oc2cc(-n3cc(Cn4cc(F)c(=O)[nH]c4=O)nn3)ccc12`, the Ki on Carbonic anhydrase 1 was above 10000 nM; on Carbonic anhydrase 9 [2] it was 173 nM; at Carbonic anhydrase 2, above 10000 nM; at Carbonic anhydrase 12 it was 408 nM.
`NS(=O)(=O)c1ccc(-n2cc(Cn3cc(F)c(=O)[nH]c3=O)nn2)cc1`: the Ki on Carbonic anhydrase 9 [1] was determined as 0.47 nM. Besides, the “growth inhibition (GI)” value in the test on HeLa, in the test with COLO 205, in the test on A549, in the test on HL-60, with SK-OV-3 and in the test on MCF7 was “inactive” each time. Also, the “growth inhibition (GI)” value in the test with MDA-MB-231 [9] and in the test on T47D [10] was “Active” each time. Moreover, the IC50 in the test with MDA-MB-231 [11] was 22800 nM; in the test with T47D [12] it was 33500 nM.
For the compound `NS(=O)(=O)c1cccc(-n2cc(Cn3cc(F)c(=O)[nH]c3=O)nn2)c1`, the Ki at Carbonic anhydrase 9 [1] amounted to 105 nM.
Turning to `COc1ccc(CN(CCc2ccc(S(N)(=O)=O)cc2)C(=O)Cn2cc(F)c(=O)[nH]c2=O)cc1`, the Ki on Carbonic anhydrase 9 [1] came to 1.9 nM. Further, the Activity in the test on T47D [3] (2.45 µM) is reported as 35.47%; with T47D [4] (2.45 µM), 18.04%; in the test on T47D [6] (2.45 µM) it was 7.31%; in the test with T47D [7] (2.45 µM), 12.19%; in the test with T47D [8] (2.45 µM), 2.51%. For the same compound, the result in the test on T47D [13] was Active. The “growth inhibition (GI)” value with HeLa, in the test on COLO 205, in the test with A549, with HL-60, in the test on SK-OV-3 and with MCF7 was “inactive” throughout. The “growth inhibition (GI)” value in the test on MDA-MB-231 [9] and in the test on T47D [10] was “Active” each time. Moreover, the values for the IC50 in the test on MDA-MB-231 [11] and in the test on T47D [12] were 6860 nM and 2450 nM, respectively.
Consider `NS(=O)(=O)c1ccc(CCN(Cc2ccc(Cl)cc2)C(=O)Cn2cc(F)c(=O)[nH]c2=O)cc1`, for which the Ki at Carbonic anhydrase 9 [1] was determined as 4.2 nM. Further, the “growth inhibition (GI)” value with HeLa, in the test on COLO 205, in the test with A549, in the test with HL-60, with SK-OV-3 and in the test on MCF7 was “inactive” throughout. Further, the “growth inhibition (GI)” value in the test on MDA-MB-231 [9] and in the test on T47D [10] was “Active” each time. The IC50 is 40900 nM with MDA-MB-231 [11] and 18900 nM with T47D [12].
For `NS(=O)(=O)c1ccc(-n2cc(Cn3cc(F)c(=O)[nH]c3=O)nn2)c(Br)c1`, on Carbonic anhydrase 9 [1], the Ki was 3.8 nM.
With `NS(=O)(=O)c1ccc(-n2cc(Cn3cc(F)c(=O)[nH]c3=O)nn2)c(Cl)c1`, the Ki on Carbonic anhydrase 9 [1] stood at 11.2 nM.
With `Cc1cc(=O)oc2cc(NC(=O)Cn3cc(F)c(=O)[nH]c3=O)ccc12`, the Ki was above 10000 nM at Carbonic anhydrase 1, 16.5 nM on Carbonic anhydrase 9 [2], above 10000 nM at Carbonic anhydrase 2 and 23.2 nM on Carbonic anhydrase 12. Moreover, the “growth inhibition (GI)” value in the test on HeLa, in the test on COLO 205, with A549, in the test with HL-60, in the test on SK-OV-3 and in the test on MCF7 was “inactive” in each case. The “growth inhibition (GI)” value in the test with MDA-MB-231 [9] and with T47D [10] was “Active” throughout. The IC50 was 32000 nM in the test on MDA-MB-231 [11] and 13200 nM in the test on T47D [12].
As to `NS(=O)(=O)c1ccc(NC(=O)Cn2cc(F)c(=O)[nH]c2=O)cc1`, on Carbonic anhydrase 9 [1], the Ki stood at 4.8 nM.
For `N#Cc1ccc(CN(CCc2ccc(S(N)(=O)=O)cc2)C(=O)Cn2cc(F)c(=O)[nH]c2=O)cc1`, on Carbonic anhydrase 9 [1], the Ki was 4.9 nM.

Source of the values: ChEMBL document CHEMBL4765260, “Inclusion of a 5-fluorouracil moiety in nitrogenous bases derivatives as human carbonic anhydrase IX and XII inhibitors produced a targeted action against MDA-MB-231 and T47D breast cancer cells” (Eur J Med Chem, 2020).
